Values after ≈ are worked out from the molar mass of the structure shown.
Columns and labels:
[1] = test system: Staphylococcus aureus; assay: Antibacterial activity against Staphylococcus aureus ATCC 6538 after 24 hrs by microdilution method; format: functional; details: ATCC 6538, 24 h
Summary of the method: (§1)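 Broth microdilution in 96-well plates. Bacterial suspensions were adjusted in sterile saline to 1.0 × 10⁵ CFU/ml, prepared daily and kept at 4 °C. Compound was added to LB broth with 1.0 × 10⁴ CFU per well and shaken at 160 rpm for 24 h at […] (so in the source). MIC is the lowest concentration with no visible growth under a binocular microscope. OD655 was also read. Duplicate, repeated three times.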

[2] = test system: Bacillus cereus; assay: Antibacterial activity against clinical isolate of Bacillus cereus after 24 hrs by microdilution method; format: functional; summary of the method: as §1
[3] = test system: Micrococcus flavus; assay: Antibacterial activity against Micrococcus flavus ATCC 10240 after 24 hrs by microdilution method; format: functional; details: ATCC 10240, 24 h; summary of the method: as §1
[4] = test system: Listeria monocytogenes; assay: Antibacterial activity against Listeria monocytogenes NCTC 7973 after 24 hrs by microdilution method; format: functional; details: NCTC 7973, 24 h; summary of the method: as §1
[5] = test system: Pseudomonas aeruginosa; assay: Antibacterial activity against Pseudomonas aeruginosa ATCC 27853 after 24 hrs by microdilution method; format: functional; details: ATCC 27853, 24 h; summary of the method: as §1
[6] = test system: Salmonella typhimurium; assay: Antibacterial activity against Salmonella Typhimurium ATCC 13311 after 24 hrs by microdilution method; format: functional, Salmonella enterica subsp. enterica serovar Typhimurium; details: Salmonella enterica, ATCC 13311, 24 h; summary of the method: as §1
[7] = test system: Escherichia coli; assay: Antibacterial activity against Escherichia coli ATCC 35210 after 24 hrs by microdilution method; format: functional; details: ATCC 35210, 24 h; summary of the method: as §1
[8] = test system: Enterococcus faecalis; assay: Antibacterial activity against Enterococcus faecalis isolated from human after 24 hrs by microdilution method; format: functional; summary of the method: as §1
[9] = test system: Staphylococcus aureus; assay: Antibacterial activity against Staphylococcus aureus ATCC 6538 incubated for 24 hrs followed by serial sub-cultivation for 24 hrs by microdilution method; format: functional; details: ATCC 6538, 24 h
Summary of the method: (§2)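 MBC: after the 24 h LB broth microdilution (1.0 × 10⁴ CFU per well, 160 rpm), wells were serially sub-cultured into fresh broth plates and incubated a further 24 h. MBC is the lowest concentration with no visible growth, taken as 99.5% killing of the original inoculum. Duplicate, repeated three times.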

[10] = test system: Bacillus cereus; assay: Antibacterial activity against clinical isolate of Bacillus cereus incubated for 24 hrs followed by serial sub-cultivation for 24 hrs by microdilution; format: functional; summary of the method: as §2
[11] = test system: Micrococcus flavus; assay: Antibacterial activity against Micrococcus flavus ATCC 10240 incubated for 24 hrs followed by serial sub-cultivation for 24 hrs by microdilution; format: functional; details: ATCC 10240, 24 h; summary of the method: as §2
[12] = test system: Listeria monocytogenes; assay: Antibacterial activity against Listeria monocytogenes NCTC 7973 incubated for 24 hrs followed by serial sub-cultivation for 24 hrs by microdilution; format: functional; details: NCTC 7973, 24 h; summary of the method: as §2
[13] = test system: Pseudomonas aeruginosa; assay: Antibacterial activity against Pseudomonas aeruginosa ATCC 27853 incubated for 24 hrs followed by serial sub-cultivation for 24 hrs by microdilution; format: functional; details: ATCC 27853, 24 h; summary of the method: as §2
[14] = test system: Salmonella typhimurium; assay: Antibacterial activity against Salmonella Typhimurium ATCC 13311 incubated for 24 hrs followed by serial sub-cultivation for 24 hrs by microdilution; format: functional, Salmonella enterica subsp. enterica serovar Typhimurium; details: Salmonella enterica, ATCC 13311, 24 h; summary of the method: as §2
[15] = test system: Escherichia coli; assay: Antibacterial activity against Escherichia coli ATCC 35210 incubated for 24 hrs followed by serial sub-cultivation for 24 hrs by microdilution; format: functional; details: ATCC 35210, 24 h; summary of the method: as §2
[16] = test system: Enterococcus faecalis; assay: Antibacterial activity against Enterococcus faecalis isolated from human incubated for 24 hrs followed by serial sub-cultivation for 24 hrs by microdilution; format: functional; summary of the method: as §2
[17] = test system: Aspergillus ochraceus; assay: Antifungal activity against Aspergillus ochraceus ATCC 12066 after 72 hrs by serial dilution technique; format: functional; details: ATCC 12066, 72 h
Summary of the method: (§3)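 Modified microdilution in 96-well plates. Fungi were kept on malt agar at 4 °C. Spores were washed off in sterile 0.85% saline with 0.1% Tween 80. Compounds were dissolved at 1 mg/ml in 5% DMSO with 0.1% Tween 80 and added to malt broth with inoculum. Plates were shaken at 160 rpm for 72 h at 28 °C. Duplicate, repeated three times.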

[18] = test system: Aspergillus niger; assay: Antifungal activity against Aspergillus niger ATCC 6275 after 72 hrs by serial dilution technique; format: functional; details: ATCC 6275, 72 h; summary of the method: as §3
[19] = test system: Aspergillus flavus; assay: Antifungal activity against Aspergillus flavus ATCC 9643 after 72 hrs by serial dilution technique; format: functional; details: ATCC 9643, 72 h; summary of the method: as §3
[20] = test system: Talaromyces funiculosus; assay: Antifungal activity against Penicillium funiculosum ATCC 36839 after 72 hrs by serial dilution technique; format: functional; details: ATCC 36839, 72 h; summary of the method: as §3
[21] = test system: Penicillium ochrochloron; assay: Antifungal activity against Penicillium ochrochloron ATCC 9112 after 72 hrs by serial dilution technique; format: functional; details: ATCC 9112, 72 h; summary of the method: as §3
[22] = test system: Trichoderma viride; assay: Antifungal activity against Trichoderma viride IAM 5061 after 72 hrs by serial dilution technique; format: functional; details: IAM 5061, 72 h; summary of the method: as §3
[23] = test system: Candida albicans; assay: Antifungal activity against Candida albicans isolated from human after 72 hrs by serial dilution technique; format: functional; summary of the method: as §3
[24] = test system: Aspergillus ochraceus; assay: Antifungal activity against Aspergillus ochraceus ATCC 12066 incubated for 72 hrs followed by serial sub-cultivation for 72 hrs by serial dilution technique; format: functional; details: ATCC 12066, 72 h
Summary of the method: (§4)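 MFC: material from 72 h malt broth microdilution wells was serially sub-cultured into fresh broth plates and incubated a further 72 h at 28 °C. Fungicidal concentration is taken from growth after sub-culture. Duplicate, repeated three times.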

[25] = test system: Aspergillus fumigatus; assay: Antifungal activity against Aspergillus fumigatus isolated from human incubated for 72 hrs followed by serial sub-cultivation for 72 hrs by serial dilution technique; format: functional; summary of the method: as §4
[26] = test system: Aspergillus niger; assay: Antifungal activity against Aspergillus niger ATCC 6275 incubated for 72 hrs followed by serial sub-cultivation for 72 hrs by serial dilution technique; format: functional; details: ATCC 6275, 72 h; summary of the method: as §4
[27] = test system: Aspergillus flavus; assay: Antifungal activity against Aspergillus flavus ATCC 9643 incubated for 72 hrs followed by serial sub-cultivation for 72 hrs by serial dilution technique; format: functional; details: ATCC 9643, 72 h; summary of the method: as §4
[28] = test system: Talaromyces funiculosus; assay: Antifungal activity against Penicillium funiculosum ATCC 36839 incubated for 72 hrs followed by serial sub-cultivation for 72 hrs by serial dilution technique; format: functional; details: ATCC 36839, 72 h; summary of the method: as §4
[29] = test system: Penicillium ochrochloron; assay: Antifungal activity against Penicillium ochrochloron ATCC 9112 incubated for 72 hrs followed by serial sub-cultivation for 72 hrs by serial dilution technique; format: functional; details: ATCC 9112, 72 h; summary of the method: as §4
[30] = test system: Trichoderma viride; assay: Antifungal activity against Trichoderma viride IAM 5061 incubated for 72 hrs followed by serial sub-cultivation for 72 hrs by serial dilution technique; format: functional; details: IAM 5061, 72 h; summary of the method: as §4
[31] = test system: Candida albicans; assay: Antifungal activity against Candida albicans isolated from human incubated for 72 hrs followed by serial sub-cultivation for 72 hrs by serial dilution technique; format: functional; summary of the method: as §4
[32] = test system: Pseudomonas aeruginosa; assay: Ratio of ampicillin MIC to compound MIC for Pseudomonas aeruginosa ATCC 27853; format: functional
[33] = test system: Aspergillus ochraceus; assay: Ratio of bifonazole to compound for Aspergillus ochraceus ATCC 12066; format: functional
[34] = test system: Aspergillus niger; assay: Ratio of bifonazole to compound for Aspergillus niger ATCC 6275; format: functional
[35] = test system: Talaromyces funiculosus; assay: Ratio of bifonazole to compound for Penicillium funiculosum ATCC 36839; format: functional
[36] = test system: Penicillium ochrochloron; assay: Ratio of bifonazole to compound for Penicillium ochrochloron ATCC 9112; format: functional
[37] = test system: Trichoderma viride; assay: Ratio of bifonazole to compound for Trichoderma viride IAM 5061; format: functional
[38] = test system: Candida albicans; assay: Ratio of bifonazole to compound for Candida albicans isolated from human; format: functional
[39] = test system: Aspergillus ochraceus; assay: Ratio of ketoconazole to compound for Aspergillus ochraceus ATCC 12066; format: functional
[40] = test system: Aspergillus fumigatus; assay: Ratio of ketoconazole to compound for Aspergillus fumigatus isolated from human; format: functional
[41] = test system: Penicillium ochrochloron; assay: Ratio of ketoconazole to compound for Penicillium ochrochloron ATCC 9112; format: functional
[42] = test system: Candida albicans; assay: Ratio of ketoconazole to compound for Candida albicans isolated from human; format: functional
[43] = test system: Aspergillus ochraceus; assay: Antifungal activity against Aspergillus ochraceus after 72 hrs by serial dilution technique

For `CCCNc1nc(C)c(C(=O)/C=C/c2ccccc2)s1`, which MIC [1] is on record?
Its MIC is 90 µM (≈ 25.8 µg/mL).

What about the MIC [2] of the same compound?
Its MIC is 35 µM (≈ 10 µg/mL).

What about the MIC [3] of the same compound?
Its MIC is 70 µM (≈ 20 µg/mL).

What about the MIC [4] of the same compound?
The MIC was 90 µM (≈ 25.8 µg/mL).

And the MIC [5]?
Its MIC is 70 µM (≈ 20 µg/mL).

What about the MIC [6] of the same compound?
Its MIC is 70 µM (≈ 20 µg/mL).

What about the MIC [7] of the same compound?
Its MIC is 70 µM (≈ 20 µg/mL).

And the MIC [8]?
The MIC was 90 µM (≈ 25.8 µg/mL).

And the MBC [9]?
Its MBC is 105 µM (≈ 30.1 µg/mL).

And the MBC [10]?
The MBC was 70 µM (≈ 20 µg/mL).

What about the MBC [11] of the same compound?
The MBC was 105 µM (≈ 30.1 µg/mL).

What about the MBC [12] of the same compound?
Its MBC is 105 µM (≈ 30.1 µg/mL).

And the MBC [13]?
The MBC was 90 µM (≈ 25.8 µg/mL).

And the MBC [14]?
The MBC was 90 µM (≈ 25.8 µg/mL).

And the MBC [15]?
The MBC was 88 µM (≈ 25.2 µg/mL).

What about the MBC [16] of the same compound?
The MBC was 90 µM (≈ 25.8 µg/mL).

And the MIC [17]?
Its MIC is 35 µM (≈ 10 µg/mL).

And the MIC [18]?
Its MIC is 52.4 µM (≈ 15 µg/mL).

What about the MIC [19] of the same compound?
Its MIC is 52.4 µM (≈ 15 µg/mL).

What about the MIC [20] of the same compound?
Its MIC is 52.4 µM (≈ 15 µg/mL).

What about the MIC [21] of the same compound?
Its MIC is 35 µM (≈ 10 µg/mL).

And the MIC [22]?
The MIC was 26.2 µM (≈ 7.5 µg/mL).

And the MIC [23]?
The MIC was 35 µM (≈ 10 µg/mL).

And the MFC [24]?
Its MFC is 52.4 µM (≈ 15 µg/mL).

And the MFC [25]?
Its MFC is 70 µM (≈ 20 µg/mL).

And the MFC [26]?
The MFC was 70 µM (≈ 20 µg/mL).

What about the MFC [27] of the same compound?
The MFC was 70 µM (≈ 20 µg/mL).

And the MFC [28]?
The MFC was 70 µM (≈ 20 µg/mL).

What about the MFC [29] of the same compound?
Its MFC is 70 µM (≈ 20 µg/mL).

What about the MFC [30] of the same compound?
The MFC was 35 µM (≈ 10 µg/mL).

And the MFC [31]?
The MFC was 70 µM (≈ 20 µg/mL).

And the Ratio [32]?
Its Ratio is 10.

What about the Ratio [33] of the same compound?
The Ratio was 10.

And the Ratio [34]?
Its Ratio is 10.

And the Ratio [35]?
Its Ratio is 10.

And the Ratio [36]?
The Ratio was 10.

What about the Ratio [37] of the same compound?
The Ratio was 10.

And the Ratio [38]?
The Ratio was 10.

What about the Ratio [39] of the same compound?
The Ratio was 10.

And the Ratio [40]?
The Ratio was 10.

And the Ratio [41]?
The Ratio was 10.

And the Ratio [42]?
The Ratio was 10.

And the MIC [43]?
Its MIC is 52.4 µM (≈ 15 µg/mL).
